These results are taken from PubChem BioAssay AID1296 (Columbia University Molecular Screening Center, 2008).

The structures appear in SMILES notation. Out of some 130,000 compounds screened, about 1,000 (0.77%) were called active. Roughly 1% stayed inconclusive and do not appear here.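 How the source made its calls: active means activation at 2 µM above a set limit, confirmed on inspection of the cell images; inconclusive means above the set limit but not confirmed on image inspection; inactive means the rest.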 Only a selection was taken, and actives are over-represented in it overall.

The nature of the assay: activators of insulin promoter-driven GFP, primary screen, imaging, TRM-6 cells, eGFP reporter, cell count (AID 1296).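 On activation: share of cells whose green reporter signal exceeds an intensity cutoff.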 The following applies: at 2 µM; activation: stronger effect = higher value, plate-scaled: unstimulated 0, stimulated control 100; normalized cell count: measured here: cell count (toxicity). A digest of the protocol:
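Test system: human fetal islet-derived TRM-6 cells with tamoxifen-inducible insulin promoter–eGFP reporter. Compound dosing: 2 µM final, single concentration. Incubation: tamoxifen pre-incubation 15 h overnight, then compound exposure 48 h at 37 °C. Signal: fixed-cell fluorescence microscopy, eGFP plus Hoechst.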
For the compound `Cc1cc(C)c2c(n1)nn1c(N3CCN(c4cccc(Cl)c4)CC3)cc(C)nc21`, the activation is 141% (inactive) and the normalized cell count was determined as 99.8%.

Turning to `COc1cccc(OC)c1C(=O)Nc1ccc(Cc2ccncc2)cc1`, the activation was 6.67% (inactive) and the normalized cell count came to 107%.

In the case of `N#Cc1ccc(Oc2cc(C(F)(F)F)nc(-c3ccccn3)n2)cc1`, the activation is -9.09% (inactive) and the normalized cell count was found to be 91.7%.

Regarding `CCOC(=O)N1CCN(C(=O)COc2ccc(Cl)cc2C)CC1`, the activation is 193% (inactive) and the normalized cell count was 63.4%.

Consider `O=C(CSc1nc2ccc([N+](=O)[O-])cc2[nH]1)c1ccc(Cl)cc1`, for which the activation is -3.7% (inactive) and the normalized cell count turned out to be 85.9%.

On to `CC1CCCN(CCOCCOc2ccccc2-c2ccccc2)C1` (stereo not drawn), for which the activation was 7.14% (inactive) and the normalized cell count came to 133%.

On to `COc1ccc(CC(=O)Nc2ccc(-c3nnc(-c4ccccc4)o3)cc2)cc1`, for which the activation is 6.45% (inactive) and the normalized cell count came out at 115%.

With `Cc1nnc(SCC(=O)N2CCOCC2)[nH]c1=O`, the activation was 0% (inactive) and the normalized cell count amounted to 145%.

On to `O=C(Nc1ccc(S(=O)(=O)N2CCc3ccccc3C2)cc1)c1ccccc1`, for which the activation is 407% (active) and the normalized cell count is 116%.

In the case of `COC(=O)c1ccc(C(=O)OC)c(NC(=S)N2CCN(c3ccc(F)cc3)CC2)c1`, the activation was 403% (active) and the normalized cell count was 89.4%.

As to `CC1=NN(C(=O)Cc2ccc(C)cc2)C(O)(c2cccnc2)C1` (stereo not drawn), the activation was -5.41% (inactive) and the normalized cell count came out at 170%.

`COc1ccc(-c2noc(CSc3ccc(C)cc3)n2)cc1`: the activation is 521% (active) and the normalized cell count was 77.9%.

In the case of `CS(=O)(=O)N(CC(=O)Nc1ccc(Cl)c(Cl)c1)C1CCCCC1`, the activation was 5.71% (inactive) and the normalized cell count was 124%.

For `COc1cc(/C=C/C(=O)OCC(=O)Nc2cccc(Oc3ccccc3)c2)ccc1O`, the activation is 3.57% (inactive) and the normalized cell count came out at 105%.

`CCCC(=O)Nc1ccc(C(=O)NCCCn2ccnc2)cc1`: the activation was 456% (active) and the normalized cell count came out at 48.4%.

Turning to `COC(=O)CSc1nc(C)c2ccc(OC)cc2n1`, the activation is 438% (active) and the normalized cell count stood at 69.4%.

For the compound `CN(C)c1nnnn1-c1ccc(Cl)cc1`, the activation was 0% (inactive) and the normalized cell count is 128%.

For `O=C(CSc1ncnc2scc(-c3ccccc3)c12)NCc1ccc2c(c1)OCO2`, the activation is 0% (inactive) and the normalized cell count worked out at 109%.

Take `O=C(Nc1ccccc1C(=O)NCCCn1ccnc1)c1ccc(Cl)cc1Cl`: the activation is 289% (inactive) and the normalized cell count was 61.3%.

In the case of `O=C(CCc1[nH]c2ccccc2c1Sc1ccccc1)N(CCO)CCO`, the activation is -6.9% (inactive) and the normalized cell count stood at 121%.

Regarding `O=C(CSc1nn(-c2ccc(F)cc2)c(=S)s1)NC1CCS(=O)(=O)C1` (stereo not drawn), the activation was 5.88% (inactive) and the normalized cell count is 104%.

`O=C1C(Cl)=C(N2CCOCC2)C(=O)N1c1ccccc1`: the activation was 0% (inactive) and the normalized cell count turned out to be 129%.

In the case of `CC1(C)CC(=O)C(N=Nc2ccc(S(=O)(=O)N3CCCCCC3)cc2)=C(O)C1`, the activation was 0% (inactive) and the normalized cell count stood at 78.9%.

In the case of `O=C(Nc1ccccc1N1CCCCC1)c1cccc(F)c1`, the activation is 5.71% (inactive) and the normalized cell count is 92.9%.
